Source: ChEMBL document CHEMBL3751714, “Antileishmanial activity of novel indolyl-coumarin hybrids: Design, synthesis, biological evaluation, molecular docking study and in silico ADME prediction” (Bioorg Med Chem Lett, 2016)
≈ marks a conversion by molar mass, not a printed value.

Key:
Leishmania donovani [1] = experiment: Antileishmanial activity against promastigotes of Leishmania donovani MHOM/IN/80/DD8 after 72 hrs by MTT assay; assay type: functional, organism-based; details: MHOM/IN/80/DD8, 72 h
Procedure, shortened: (§1)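 Cultured L. donovani promastigotes (strain […]) were exposed to the compounds. Viability was read by a modified MTT assay, in which formazan output tracks metabolically active cells. The concentration that cut growth by 50% (IC50) was found by graphic interpolation.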

[2] = Antioxidant activity of the compound assessed as DPPH radical scavenging after 30 mins by spectrophotometric analysis; assay type: physicochemical
Procedure, shortened: (§2)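 DPPH radical scavenging assay. The control contained all reagents except the test compound. % scavenging = [(A control − A sample)/[…]] × 100, taken from absorbance readings.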

HeLa = experiment: Cytotoxicity against human HeLa cells assessed as cell viability at 100 ug/ml by microscopic analysis; assay type: cell-based
Procedure, shortened: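 HeLa cells were treated at 100 μg/mL and assessed by the MTT method. Cells were also viewed under a microscope at 10X magnification.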

[3] = Antioxidant activity assessed as ABTS radical scavenging activity by TEAC assay; assay type: physicochemical
[4] = Antioxidant activity of the compound; assay type: physicochemical; procedure, shortened: as §2
Leishmania donovani [5] = experiment: Antileishmanial activity against promastigotes of Leishmania donovani assessed as parasite growth inhibition; assay type: functional, organism-based; procedure, shortened: as §1
Leishmania major [6] = experiment: Antileishmanial activity against promastigotes of Leishmania major MHOM/IL/67/LRC-L43 assessed as parasite growth inhibition after 24 hrs by uranyl acetate/ magnesium uranyl acetate/lead citrate staining-based electron microscopic analysis; assay type: functional, organism-based; details: MHOM/IL/67/LRC-L43, 24 h
Leishmania major [7] = experiment: Antileishmanial activity against stationary-phase promastigotes of Leishmania major MRHO/IR/75/ER assessed as parasite growth inhibition after 48 hrs by Neubar chamber method; assay type: functional, organism-based

SMILES	IC50 (Leishmania donovani [1]) [µg/mL]	IC50 [2] [µg/mL]	further results
O=C(CC(c1ccc(O)c(O)c1)c1c[nH]c2ccccc12)c1c(O)c2ccccc2oc1=O (configuration not stated)	231 (≈ 523 µM)	71.08 (≈ 161 µM)	–
O=C(CC(c1ccc(F)cc1)c1c[nH]c2ccccc12)c1c(O)c2ccccc2oc1=O (configuration not stated)	156 (≈ 364 µM)	47.35 (≈ 111 µM)	–
O=C(CC(c1ccc(O)cc1)c1c[nH]c2ccccc12)c1c(O)c2ccccc2oc1=O (configuration not stated)	288 (≈ 676 µM)	58.91 (≈ 138 µM)	–
O=C(CC(c1c(Cl)cccc1Cl)c1c[nH]c2ccccc12)c1c(O)c2ccccc2oc1=O (configuration not stated)	95 (≈ 199 µM)	13.49 (≈ 28.2 µM)	Activity (HeLa): Non-toxic
O=C(CC(c1ccccc1Cl)c1c[nH]c2ccccc12)c1c(O)c2ccccc2oc1=O (configuration not stated)	102 (≈ 230 µM)	39.62 (≈ 89.3 µM)	–
COc1ccc(C(CC(=O)c2c(O)c3ccccc3oc2=O)c2c[nH]c3ccccc23)c(OC)c1 (configuration not stated)	250 (≈ 531 µM)	13.24 (≈ 28.2 µM)	–
O=C(CC(c1ccc(Cl)cc1)c1c[nH]c2ccccc12)c1c(O)c2ccccc2oc1=O (configuration not stated)	125 (≈ 282 µM)	46.35 (≈ 104 µM)	–
COc1ccc(OC)c(C(CC(=O)c2c(O)c3ccccc3oc2=O)c2c[nH]c3ccccc23)c1 (configuration not stated)	99 (≈ 211 µM)	19.02 (≈ 40.5 µM)	–
N#Cc1ccc(C(CC(=O)c2c(O)c3ccccc3oc2=O)c2c[nH]c3ccccc23)cc1 (configuration not stated)	102 (≈ 234 µM)	13.74 (≈ 31.6 µM)	–
O=c1oc2ccccc2cc1C1=Nn2c(nnc2-c2ccccc2)SC1	–	–	IC50 [3]: 39.9 µg/mL (≈ 111 µM)
COc1ccc(C(CC(=O)c2c(O)c3ccccc3oc2=O)c2c[nH]c3ccccc23)cc1 (configuration not stated)	174 (≈ 396 µM)	16.21 (≈ 36.9 µM)	–
O=C(CC(c1ccccc1)c1c[nH]c2ccccc12)c1c(O)c2ccccc2oc1=O (configuration not stated)	95.5 (≈ 233 µM)	12.4 (≈ 30.3 µM)	–
COc1ccc(C(CC(=O)c2c(O)c3ccccc3oc2=O)c2c[nH]c3ccccc23)cc1OC (configuration not stated)	212 (≈ 452 µM)	63.16 (≈ 135 µM)	–
O=C1O[C@H]([C@@H](O)CO)C(O)=C1O [ASCORBIC ACID]	–	12.8 (≈ 72.7 µM)	–
O=C(/C=C/c1ccc(O)c(O)c1)c1ccc(O)cc1O [BUTEIN]	–	–	IC50 [4]: 3.3 µg/mL (≈ 12.1 µM)
Cc1cc(C(C)(C)C)c(O)c(C(C)(C)C)c1 [BUTYLATED HYDROXYTOLUENE]	–	16.5 (≈ 74.9 µM)	–
C=CC(C)(C)c1cc(/C=C/C(=O)c2ccc(O)cc2)c(OC)cc1O [LICOAGROCHACONE A]	–	–	IC50 (Leishmania donovani [5]): 2.7 µM; IC50 (Leishmania major [6]): 2.5 µg/mL (≈ 7.39 µM)
CC(C)=CCC/C(C)=C/CC/C(C)=C/COc1ccc2ccc(=O)oc2c1 [UMBELLIPRENIN]	–	–	IC50 (Leishmania major [7]): 13.3 µM
